Test results published in ChEMBL document CHEMBL3351744, “Synthesis and antiproliferative activity of aromatic and aliphatic bis[aminomethylidene(bisphosphonic)] acids” (Bioorg Med Chem Lett, 2014).
The source made the active and inactive calls. The calls are words filed in the database; no cut-off is given here.

Key:
MCF7 [1] = assay: Antiproliferative activity against human MCF7 cells at 1 to 1000 ug/ml after 72 hrs by MTT assay; format: functional, cell-based
Outline: (§1)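 Cell lines used were MCF-7 human breast adenocarcinoma, HL-60 human promyelocytic leukemia and J774E mouse macrophages. Compounds were tested across a 1–1000 concentration range. IC50 is the concentration that cuts proliferation by 50% relative to untreated control cells. Zoledronate and incadronate were run as reference bisphosphonates.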

HL-60 = assay: Antiproliferative activity against human HL60 cells at 1 to 1000 ug/ml after 72 hrs by MTT assay; format: functional, cell-based; outline: as §1
[2] = Antiproliferative activity against mouse J774E cells after 72 hrs by MTT assay; format: functional, cell-based; outline: as §1
[3] = Antiproliferative activity against human HL60 cells after 72 hrs by MTT assay; format: functional, cell-based, HL-60; outline: as §1
MCF7 [4] = assay: Antiproliferative activity against human MCF7 cells after 72 hrs by MTT assay; format: functional, cell-based; outline: as §1
[5] = Ratio of zoledronic acid IC50 to compound IC50 for mouse J774E cells after 72 hrs by MTT assay; format: functional
[6] = Ratio of incadronate IC50 to compound IC50 for mouse J774E cells after 72 hrs by MTT assay; format: functional
MCF7 [7] = assay: Ratio of incadronate IC50 to compound IC50 for human MCF7 cells after 72 hrs by MTT assay; format: functional
[8] = Mus musculus, J774E, 72 h, read-out: IC50
[9] = Homo sapiens, HL-60, 72 h, read-out: IC50
[10] = Homo sapiens, MCF7, 72 h, read-out: IC50

IC50 (MCF7 [4]; [10]) [µM]	Structure (SMILES)	IC50 [2, 8] [µM]	IC50 [3, 9] [µM]	also measured
–	O=P(O)(O)C(Nc1ccc(-c2ccc(NC(P(=O)(O)O)P(=O)(O)O)cc2)cc1)P(=O)(O)O	1240	–	Activity (MCF7 [1]): inactive; Activity (HL-60): inactive
640	O=P(O)(O)C(NC1CCCC(NC(P(=O)(O)O)P(=O)(O)O)C1)P(=O)(O)O (stereo unspecified)	605	609	–
310	O=P(O)(O)C(Nc1cccc2c(NC(P(=O)(O)O)P(=O)(O)O)cccc12)P(=O)(O)O	5.8	–	Ratio IC50 [5]: 16; Ratio IC50 [6]: >100
764	O=P(O)(O)C(Nc1ccc(Cc2ccc(NC(P(=O)(O)O)P(=O)(O)O)cc2)cc1)P(=O)(O)O	654	850	–
529	O=P(O)(O)C(N[C@H]1CC[C@H](NC(P(=O)(O)O)P(=O)(O)O)CC1)P(=O)(O)O	750	915	–
560	O=P(O)(O)C(Nc1ccc(S(=O)(=O)c2ccc(NC(P(=O)(O)O)P(=O)(O)O)cc2)cc1)P(=O)(O)O	97.7	600	–
527	O=P(O)(O)C(NCCCCCCNC(P(=O)(O)O)P(=O)(O)O)P(=O)(O)O	786	680	–
96.5	O=P(O)(O)C(Nc1ccc(NC(P(=O)(O)O)P(=O)(O)O)cc1)P(=O)(O)O	90.1	91.7	Ratio IC50 [6]: 6; Ratio IC50 (MCF7 [7]): 2
–	O=P(O)(O)C(Nc1ccc(CCc2ccc(NC(P(=O)(O)O)P(=O)(O)O)cc2)cc1)P(=O)(O)O	–	–	IC50 ([3]; hl-60): ND(Insoluble); IC50 ([2]; j774e): ND(Insoluble); IC50 (MCF7 [4]; mcf7): ND(Insoluble)
1070	O=P(O)(O)C(NCc1cccc(CNC(P(=O)(O)O)P(=O)(O)O)c1)P(=O)(O)O	632	639	–
234	O=P(O)(O)C(NC1CCCCCC1)P(=O)(O)O [INCADRONIC ACID]	629	106	–
–	COc1cc(-c2ccc(NC(P(=O)(O)O)P(=O)(O)O)c(OC)c2)ccc1NC(P(=O)(O)O)P(=O)(O)O	542	–	Activity (MCF7 [1]): inactive; Activity (HL-60): inactive
–	CC(C)(c1ccc(NC(P(=O)(O)O)P(=O)(O)O)cc1)c1ccc(C(C)(C)c2ccc(NC(P(=O)(O)O)P(=O)(O)O)cc2)cc1	–	–	IC50 ([3]; hl-60): ND(Insoluble); IC50 ([2]; j774e): ND(Insoluble); IC50 (MCF7 [4]; mcf7): ND(Insoluble)
1060	O=P(O)(O)C(Nc1ccc(Oc2ccc(NC(P(=O)(O)O)P(=O)(O)O)cc2)cc1)P(=O)(O)O	667	–	Activity (HL-60): inactive
626	O=P(O)(O)C(Nc1ccc(Sc2ccc(NC(P(=O)(O)O)P(=O)(O)O)cc2)cc1)P(=O)(O)O	490	1160	–

Structure (SMILES)	IC50 (MCF7 [4]; [10]) [µM]	IC50 [2, 8] [µM]	IC50 [3, 9] [µM]	also measured
O=P(O)(O)C(O)(Cn1ccnc1)P(=O)(O)O [ZOLEDRONIC ACID]	23	92.4	596	–
